ChEMBL document CHEMBL3352171, “Synthesis and biological evaluation of andrographolide analogues as anti-cancer agents” (Eur J Med Chem, 2014)
Activity calls are given as the source filed them. The rule behind the calls is not given here.

Columns and labels:
HEK293 [1] = assay: Cytotoxicity against HEK293 cells after 48 hrs by MTT assay; type: functional; settings: Homo sapiens, HEK293, 48 h; read-out: LC50 (the source's name)
How it was run: (§1)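 Cells seeded at 10,000 per well and exposed to increasing compound concentrations for 48 h. After a PBS wash, MTT (2.5 mg/mL) was added for 6 h at 37 °C, then detergent (10% NP-40, 4 mM HCl), and absorbance was read at 570 nm. LC50 is the concentration causing 50% cell death. Values are means of three independent experiments.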

Vero = assay: Cytotoxicity against african green monkey Vero cells after 48 hrs by MTT assay; type: cell-based; settings: chlorocebus sabaeus; how it was run: as §1
[2] = Retention time of the compound by HPLC method; type: physicochemical
HEK293 [3] = assay: Induction of apoptosis in HEK293 cells assessed as apoptotic nuclei formation at 10 uM after 48 hrs by DAPI staining based fluorescence microscopy; type: functional, cell-based; settings: Homo sapiens
HEK293 [4] = assay: Induction of cell death in HEK293 cells at 15 to 20 uM after 48 hrs by DAPI staining based fluorescence microscopy; type: functional; settings: Homo sapiens
HEK293 [5] = assay: Induction of apoptosis in HEK293 cells at 5 to 20 uM after 48 hrs by DAPI staining based fluorescence microscopy; type: functional, cell-based; settings: Homo sapiens
MCF7 = assay: Cytotoxicity against human MCF7 cells after 48 hrs by MTT assay; type: functional; settings: MCF7, 48 h, read-out: LC50 (the source's name); how it was run: as §1
[6] = Cytotoxicity against human MCF10A cells after 48 hrs by MTT assay; type: cell-based; settings: mcf-10a; how it was run: as §1
HEK293 [7] = assay: Induction of apoptosis in HEK293 cells at 5 uM after 48 hrs by propidium iodide staining based flow cytometry (reference value: 24.26 +/- 0.8%); type: functional, Homo sapiens
HEK293 [8] = assay: Induction of apoptosis in HEK293 cells at 10 uM after 48 hrs by propidium iodide staining based flow cytometry (reference value: 24.26 +/- 0.8%); type: functional, Homo sapiens
HEK293 [9] = assay: Induction of apoptosis in HEK293 cells at 15 uM after 48 hrs by propidium iodide staining based flow cytometry (reference value: 24.26 +/- 0.8%); type: functional, Homo sapiens
HEK293 [10] = assay: Induction of apoptosis in HEK293 cells at 20 uM after 48 hrs by propidium iodide staining based flow cytometry (reference value: 24.26 +/- 0.8%); type: functional, Homo sapiens
HEK293 [11] = assay: Induction of cell cycle arrest in HEK293 cells assessed as accumulation at G1 phase at 5 uM after 48 hrs by propidium iodide staining based flow cytometry (reference value: 53.21 +/- 0.8%); type: functional, Homo sapiens
HEK293 [12] = assay: Induction of cell cycle arrest in HEK293 cells assessed as accumulation at G1 phase at 10 uM after 48 hrs by propidium iodide staining based flow cytometry (reference value: 53.21 +/- 0.8%); type: functional, Homo sapiens
HEK293 [13] = assay: Induction of cell cycle arrest in HEK293 cells assessed as accumulation at G1 phase at 15 uM after 48 hrs by propidium iodide staining based flow cytometry (reference value: 53.21 +/- 0.8%); type: functional, Homo sapiens
HEK293 [14] = assay: Induction of cell cycle arrest in HEK293 cells assessed as accumulation at G1 phase at 20 uM after 48 hrs by propidium iodide staining based flow cytometry (reference value: 53.21 +/- 0.8%); type: functional, Homo sapiens
HEK293 [15] = assay: Induction of cell cycle arrest in HEK293 cells assessed as accumulation at S phase at 5 uM after 48 hrs by propidium iodide staining based flow cytometry (reference value: 19.9 +/- 0.5%); type: functional, Homo sapiens
HEK293 [16] = assay: Induction of cell cycle arrest in HEK293 cells assessed as accumulation at S phase at 10 uM after 48 hrs by propidium iodide staining based flow cytometry (reference value: 19.9 +/- 0.5%); type: functional, Homo sapiens
HEK293 [17] = assay: Induction of cell cycle arrest in HEK293 cells assessed as accumulation at S phase at 15 uM after 48 hrs by propidium iodide staining based flow cytometry (reference value: 19.9 +/- 0.5%); type: functional, Homo sapiens
HEK293 [18] = assay: Induction of cell cycle arrest in HEK293 cells assessed as accumulation at S phase at 20 uM after 48 hrs by propidium iodide staining based flow cytometry (reference value: 19.9 +/- 0.5%); type: functional, Homo sapiens
HEK293 [19] = assay: Induction of cell cycle arrest in HEK293 cells assessed as accumulation at G2/M phase at 5 uM after 48 hrs by propidium iodide staining based flow cytometry (reference value: 2.63 +/- 0.7%); type: functional, Homo sapiens
HEK293 [20] = assay: Induction of cell cycle arrest in HEK293 cells assessed as accumulation at G2/M phase at 10 uM after 48 hrs by propidium iodide staining based flow cytometry (reference value: 2.63 +/- 0.7%); type: functional, Homo sapiens
HEK293 [21] = assay: Induction of cell cycle arrest in HEK293 cells assessed as accumulation at G2/M phase at 15 uM after 48 hrs by propidium iodide staining based flow cytometry (reference value: 2.63 +/- 0.7%); type: functional, Homo sapiens
HEK293 [22] = assay: Induction of cell cycle arrest in HEK293 cells assessed as accumulation at G2/M phase at 20 uM after 48 hrs by propidium iodide staining based flow cytometry (reference value: 2.63 +/- 0.7%); type: functional, Homo sapiens
HEK293 [23] = assay: Induction of apoptosis in HEK293 cells at 20 uM after 48 hrs by propidium iodide staining based flow cytometry relative to untreated control; type: functional, Homo sapiens
HEK293 [24] = assay: Increase in caspase-3 expression in HEK293 cells at LC50 level after 48 hrs by immunocytochemistry; type: functional, cell-based; settings: Homo sapiens
[25] = target: T1, Nuclear factor NF-kappa-B complex (Homo sapiens) (UniProt Q00653+P19838+Q04206); assay: Inhibition of NFkappaB (unknown origin) expressed in HEK293 cells assessed as reduction in transcriptional activity after 48 hrs by luciferase reporter gene assay; type: cell-based
How it was run: (§2)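 HEK-293 at 70% confluence transfected by calcium phosphate with NF-kB luciferase ([…]) and b-Gal ([…]) plasmids, 6–8 h, then fresh serum medium 12 h; treated 48 h, lysed, luciferase read and normalized to b-galactosidase. Three independent experiments.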

[26] = target: T1, Nuclear factor NF-kappa-B complex (Homo sapiens); assay: Inhibition of NFkappaB (unknown origin) expressed in HEK293 cells assessed as reduction in transcriptional activity at 10 uM after 48 hrs by luciferase reporter gene assay; type: cell-based; how it was run: as §2
HEK293 [27] = assay: Increase in Bax expression in HEK293 cells at LC50 level after 48 hrs by Western blot method; type: functional, cell-based; settings: Homo sapiens
HEK293 [28] = assay: Reduction in Bcl-xL expression in HEK293 cells at LC50 level after 48 hrs by Western blot method; type: functional, cell-based; settings: Homo sapiens
HEK293 [29] = assay: Increase in PARP cleavage in HEK293 cells at LC50 level after 48 hrs by Western blot method; type: functional, cell-based; settings: Homo sapiens
HEK293 [30] = assay: Increase in p53 expression in HEK293 cells at LC50 level after 48 hrs by Western blot method; type: functional, cell-based; settings: Homo sapiens
HEK293 [31] = assay: Reduction in NFkappaB expression in HEK293 cells at LC50 level after 48 hrs by Western blot method; type: functional, cell-based; settings: Homo sapiens
HEK293 [32] = assay: Increase in Bax expression in p53 deficient HEK293 cells at LC50 level after 48 hrs by Western blot method; type: functional, cell-based; settings: Homo sapiens
HEK293 [33] = assay: Reduction in Bcl-xL expression in p53 deficient HEK293 cells at LC50 level after 48 hrs by Western blot method; type: functional, cell-based; settings: Homo sapiens
HEK293 [34] = assay: Increase in PARP cleavage in p53 deficient HEK293 cells at LC50 level after 48 hrs by Western blot method; type: functional, cell-based; settings: Homo sapiens
HEK293 [35] = assay: Increase in p53 expression in p53 deficient HEK293 cells at LC50 level after 48 hrs by Western blot method; type: functional, cell-based; settings: Homo sapiens
HEK293 [36] = assay: Reduction in NFkappaB expression in p53 deficient HEK293 cells at LC50 level after 48 hrs by Western blot method; type: functional, cell-based; settings: Homo sapiens
[37] = Binding affinity to GC-28 DNA (unknown origin) minor groove by DAPI staining based spectrophotometry
How it was run: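 DAPI–DNA complex fluorescence read at 460 nm emission band; test compound added to the preformed complex and loss of fluorescence followed.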

T1 sequence (P19838 whole entry, looked up): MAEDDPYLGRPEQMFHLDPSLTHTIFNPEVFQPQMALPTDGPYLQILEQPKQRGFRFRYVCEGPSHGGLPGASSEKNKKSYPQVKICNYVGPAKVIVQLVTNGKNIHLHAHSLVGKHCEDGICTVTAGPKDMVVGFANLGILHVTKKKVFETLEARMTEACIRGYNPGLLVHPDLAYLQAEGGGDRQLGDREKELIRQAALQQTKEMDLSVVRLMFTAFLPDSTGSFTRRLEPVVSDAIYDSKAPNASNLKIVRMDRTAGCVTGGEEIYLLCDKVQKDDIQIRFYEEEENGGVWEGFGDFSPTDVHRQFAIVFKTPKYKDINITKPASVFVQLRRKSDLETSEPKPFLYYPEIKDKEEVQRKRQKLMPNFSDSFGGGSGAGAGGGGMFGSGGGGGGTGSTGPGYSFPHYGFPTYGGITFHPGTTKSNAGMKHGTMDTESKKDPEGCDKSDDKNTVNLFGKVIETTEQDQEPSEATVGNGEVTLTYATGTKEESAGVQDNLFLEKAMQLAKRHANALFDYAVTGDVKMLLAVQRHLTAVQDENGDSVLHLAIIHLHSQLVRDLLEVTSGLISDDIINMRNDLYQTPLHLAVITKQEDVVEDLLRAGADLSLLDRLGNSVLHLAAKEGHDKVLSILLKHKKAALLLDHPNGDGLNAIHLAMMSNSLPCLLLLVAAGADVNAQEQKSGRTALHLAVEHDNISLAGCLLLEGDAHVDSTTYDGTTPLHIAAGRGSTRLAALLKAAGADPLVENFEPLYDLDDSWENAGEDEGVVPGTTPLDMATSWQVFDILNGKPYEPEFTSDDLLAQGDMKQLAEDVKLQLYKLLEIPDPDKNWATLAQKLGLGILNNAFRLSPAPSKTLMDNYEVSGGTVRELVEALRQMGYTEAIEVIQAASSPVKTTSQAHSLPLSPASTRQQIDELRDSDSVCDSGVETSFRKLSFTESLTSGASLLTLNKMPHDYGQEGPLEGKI
T1 sequence (Q00653 whole entry, looked up): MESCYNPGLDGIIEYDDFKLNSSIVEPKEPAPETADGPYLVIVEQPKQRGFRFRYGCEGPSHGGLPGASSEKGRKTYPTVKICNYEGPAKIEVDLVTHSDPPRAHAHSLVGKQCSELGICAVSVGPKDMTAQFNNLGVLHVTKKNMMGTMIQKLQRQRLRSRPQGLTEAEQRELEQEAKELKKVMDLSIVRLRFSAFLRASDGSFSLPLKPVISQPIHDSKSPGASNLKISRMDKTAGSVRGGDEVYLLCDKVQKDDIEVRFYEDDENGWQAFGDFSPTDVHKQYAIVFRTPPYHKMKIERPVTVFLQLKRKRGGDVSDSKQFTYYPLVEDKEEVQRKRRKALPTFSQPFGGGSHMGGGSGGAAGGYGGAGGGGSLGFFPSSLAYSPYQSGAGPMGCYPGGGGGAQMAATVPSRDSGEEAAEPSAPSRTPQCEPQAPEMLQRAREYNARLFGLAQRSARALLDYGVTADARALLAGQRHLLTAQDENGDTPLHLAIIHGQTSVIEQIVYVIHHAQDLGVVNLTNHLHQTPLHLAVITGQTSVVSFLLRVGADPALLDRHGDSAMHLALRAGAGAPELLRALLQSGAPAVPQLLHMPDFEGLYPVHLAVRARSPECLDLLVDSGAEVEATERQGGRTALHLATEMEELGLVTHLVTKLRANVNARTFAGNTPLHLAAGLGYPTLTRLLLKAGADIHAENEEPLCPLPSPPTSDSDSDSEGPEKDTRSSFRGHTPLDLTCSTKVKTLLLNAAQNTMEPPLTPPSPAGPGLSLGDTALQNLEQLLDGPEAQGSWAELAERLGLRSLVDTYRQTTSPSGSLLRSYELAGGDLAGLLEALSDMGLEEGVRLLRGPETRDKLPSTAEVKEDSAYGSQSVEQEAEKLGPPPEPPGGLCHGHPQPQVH
T1 sequence (Q04206 whole entry, looked up): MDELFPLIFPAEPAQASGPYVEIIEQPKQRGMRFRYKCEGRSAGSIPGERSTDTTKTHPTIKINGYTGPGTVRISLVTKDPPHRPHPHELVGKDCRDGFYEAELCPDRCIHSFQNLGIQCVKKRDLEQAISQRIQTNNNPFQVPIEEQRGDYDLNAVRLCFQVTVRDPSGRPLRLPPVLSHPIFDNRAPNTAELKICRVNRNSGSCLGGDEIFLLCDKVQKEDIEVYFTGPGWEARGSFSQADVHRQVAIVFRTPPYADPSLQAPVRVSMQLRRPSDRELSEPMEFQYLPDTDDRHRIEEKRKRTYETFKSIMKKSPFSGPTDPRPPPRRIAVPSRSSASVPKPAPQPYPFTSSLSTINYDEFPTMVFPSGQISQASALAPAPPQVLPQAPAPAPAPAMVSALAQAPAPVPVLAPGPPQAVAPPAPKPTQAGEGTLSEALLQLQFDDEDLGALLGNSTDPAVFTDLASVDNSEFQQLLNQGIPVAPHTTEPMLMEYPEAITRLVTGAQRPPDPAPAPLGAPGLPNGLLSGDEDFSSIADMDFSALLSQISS

Q: With `C=C1CC[C@@H]2[C@]3(C)COC(C)(C)O[C@@H]3CC[C@@]2(C)[C@@H]1C/C=C1/C(=O)OC[C@H]1OC(=O)CCl` as the compound, how does the CC50 (HEK293 [1]) read?
A: 19 µM

Q: And the LC50 (Vero)?
A: 42 µM

Q: What does the source list for `C=C1CC[C@@H]2[C@](C)(CO)[C@H](O)CC[C@@]2(C)[C@@H]1C/C=C1/C(=O)OC[C@H]1OC(=O)CCl`?
A: CC50 (HEK293 [1]): 20 µM; LC50 (Vero): 25 µM; Retention_time [2]: 23.2 min

Q: Which CC50 (HEK293 [1]) does the source give for `O=c1[nH]cc(F)c(=O)[nH]1` [FLUOROURACIL] here?
A: 25 µM

Q: Which results are given for `C=C1CC[C@@H]2[C@](C)(CO)[C@H](O)CC[C@@]2(C)[C@@H]1C/C=C1/C(=O)OC[C@H]1OC(=O)CBr`?
A: Activity (HEK293 [3]): Active; Activity (HEK293 [4]): Active; Activity (HEK293 [5]): Dose-dependent effect; CC50 (HEK293 [1]): 12 µM; LC50 (Vero): 45 µM; CC50 (MCF7): 8.4 µM; LC50 [6]: > 40 µM; Retention_time [2]: 24.5 min; Activity (HEK293 [7]): 60.44%; Activity (HEK293 [8]): 67.33%; Activity (HEK293 [9]): 76.62%; Activity (HEK293 [10]): 88.84%; Activity (HEK293 [11]): 25.16%; Activity (HEK293 [12]): 19.57%; Activity (HEK293 [13]): 14.98%; Activity (HEK293 [14]): 9.01%; Activity (HEK293 [15]): 10.44%; Activity (HEK293 [16]): 10.28%; Activity (HEK293 [17]): 6.69%; Activity (HEK293 [18]): 1.57%; Activity (HEK293 [19]): 3.96%; Activity (HEK293 [20]): 2.82%; Activity (HEK293 [21]): 1.71%; Activity (HEK293 [22]): 0.58%; fold change (FC) (HEK293 [23]): >4; Activity (HEK293 [24]): Active; inhibition [25]: Dose-dependent effect; fold change (FC) [26]: 5; Activity (HEK293 [27]): Active; Activity (HEK293 [28]): Active; Activity (HEK293 [29]): Active; Activity (HEK293 [30]): Active; Activity (HEK293 [31]): Active; Activity (HEK293 [32]): inactive; Activity (HEK293 [33]): inactive; Activity (HEK293 [34]): inactive; Activity (HEK293 [35]): inactive; Activity (HEK293 [36]): inactive; Activity [37]: Active
